Experimental data: ChEMBL document CHEMBL1122624, “Activity of novel aminocannabinoids in baboons” (J Med Chem, 1984)
Active and inactive are the calls of the source. No cut-off for these calls is given here.

How the values were obtained:
Type in all cases: functional, organism-based
Cercopithecidae [1] = experiment: Psychotropic effects in Baboons at a dose 2.0 mg/kg; - = no change; set-up: dose 2 mg/kg
How it was run: (§1)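 Male or female baboons were given a single injection, with two animals per dose level. The same animals received the solvent alone 1 week later. Behaviour was scored by observation, including yawning, body scratching, motor activity, ptosis, posture and responsiveness.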

Cercopithecidae [2] = experiment: Induction of yawning and scratching was determined in Baboons at a dose 10.0 mg/kg; absent; set-up: dose 10 mg/kg; how it was run: as §1
Cercopithecidae [3] = experiment: Induction of yawning and scratching was determined in Baboons at a dose 5.0 mg/kg; absent; set-up: dose 5 mg/kg; how it was run: as §1
Cercopithecidae [4] = experiment: Induction of yawning and scratching was determined in Baboons at a dose 2.0 mg/kg; absent; set-up: dose 2 mg/kg; how it was run: as §1
Cercopithecidae [5] = experiment: Psychotropic effects in Baboons at a dose 5.0 mg/kg; +/- = tranquility; set-up: dose 5 mg/kg; how it was run: as §1
Cercopithecidae [6] = experiment: Psychotropic effects in baboons at a dose 10.0 mg/kg;+/- = tranquility; set-up: dose 10 mg/kg; how it was run: as §1
Cercopithecidae [7] = experiment: Induction of yawning and scratching was determined in Baboons at a dose 0.1 mg/kg; absent; set-up: dose 0.1 mg/kg; how it was run: as §1
Cercopithecidae [8] = experiment: Induction of yawning and scratching was determined in Baboons at a dose 0.5 mg/kg; absent; set-up: dose 0.5 mg/kg; how it was run: as §1
Cercopithecidae [9] = experiment: Induction of yawning and scratching was determined in Baboons at a dose 1.0 mg/kg; absent; set-up: dose 1 mg/kg; how it was run: as §1
Cercopithecidae [10] = experiment: Psychotropic effects in Baboons at a dose 0.5 mg/kg; ++ = stupor, ataxia, suppression of motor activity, full ptosis, typical crouched posture (thinker position) kept for up to 3 h; set-up: dose 0.5 mg/kg; how it was run: as §1
Cercopithecidae [11] = experiment: Psychotropic effects in Baboons at a dose 1.0 mg/kg; +++ = severe stupor and ataxia, full ptosis, immobility, crouched posture lasting for more than 3 h, and absence of reaction to external stimuli; set-up: dose 1 mg/kg; how it was run: as §1
Cercopithecidae [12] = experiment: Psychotropic effects in Baboons at a dose 0.1 mg/kg; +/- = tranquility; set-up: dose 0.1 mg/kg; how it was run: as §1
Cercopithecidae [13] = experiment: Psychotropic effects in Baboons at a dose 2.0 mg/kg; + = drowsiness, decreased motor activity, occasional partial ptosis, occasional head drop; set-up: dose 2 mg/kg; how it was run: as §1
Cercopithecidae [14] = experiment: Psychotropic effects in Baboons at a dose 1.0 mg/kg; - = no change; set-up: dose 1 mg/kg; how it was run: as §1
Cercopithecidae [15] = experiment: Induction of yawning and scratching was determined in Baboons at a dose 10.0 mg/kg; present; set-up: dose 10 mg/kg; how it was run: as §1
Cercopithecidae [16] = experiment: Induction of yawning and scratching was determined in Baboons at a dose 5.0 mg/kg; present; set-up: dose 5 mg/kg; how it was run: as §1
Cercopithecidae [17] = experiment: Induction of yawning and scratching was determined in Baboons at a dose 2.0 mg/kg; present; set-up: dose 2 mg/kg; how it was run: as §1
Cercopithecidae [18] = experiment: Psychotropic effects in Baboons at a dose 5.0 mg/kg; - = no change; set-up: dose 5 mg/kg; how it was run: as §1
Cercopithecidae [19] = experiment: Psychotropic effects in baboons at a dose 10.0 mg/kg; +/- = tranquility; set-up: dose 10 mg/kg; how it was run: as §1
Cercopithecidae [20] = experiment: Psychotropic effects in Baboons at a dose 0.1 mg/kg; ++ = stupor, ataxia, suppression of motor activity, full ptosis, typical crouched posture (thinker position) kept for up to 3 h; set-up: dose 0.1 mg/kg; how it was run: as §1
Cercopithecidae [21] = experiment: Psychotropic effects in Baboons at a dose 0.05 mg/kg; + = drowsiness, decreased motor activity, occasional partial ptosis, occasional head drop; set-up: dose 0.05 mg/kg; how it was run: as §1
Cercopithecidae [22] = experiment: Psychotropic effects in baboons at a dose 0.5 mg/kg; +++ = severe stupor and ataxia, full ptosis, immobility, crouched posture lasting for more than 3 h, and absence of reaction to external stimuli; set-up: dose 0.5 mg/kg; how it was run: as §1
Cercopithecidae [23] = experiment: Induction of yawning and scratching was determined in Baboons at a dose 0.05 mg/kg; absent; set-up: dose 0.05 mg/kg; how it was run: as §1
Cercopithecidae [24] = experiment: Induction of yawning and scratching was determined in Baboons at a dose 4.0 mg/kg; absent; set-up: dose 4 mg/kg; how it was run: as §1
Cercopithecidae [25] = experiment: Psychotropic effects in Baboons at a dose 4.0 mg/kg; - = no change; set-up: dose 4 mg/kg; how it was run: as §1
Cercopithecidae [26] = experiment: Psychotropic effects in Baboons at a dose 10.0 mg/kg; - = no change; set-up: dose 10 mg/kg; how it was run: as §1

Q: What does the source list for `CCCCCc1cc(O)c2c(c1)OC(C)(C)[C@@H]1CCC(CNC)CC21` (stereo partly drawn)?
A: Activity (Cercopithecidae [1]): inactive; Activity (Cercopithecidae [2]): inactive; Activity (Cercopithecidae [3]): inactive; Activity (Cercopithecidae [4]): inactive; Activity (Cercopithecidae [5]): +/-; Activity (Cercopithecidae [6]): +/-

Q: For `CCCCCc1cc(O)c2c(c1)OC(C)(C)[C@@H]1CC[C@@H](C)CC21` (stereo partly drawn), which Activity (Cercopithecidae [7]) is on record?
A: Its Activity is “inactive”.

Q: And the Activity (Cercopithecidae [8])?
A: The Activity was “inactive”.

Q: What about the Activity (Cercopithecidae [9]) of the same compound?
A: The Activity was “inactive”.

Q: And the Activity (Cercopithecidae [10])?
A: The Activity was “severe stupor and ataxia, full ptosis, immobility, crouched posture lasting for more than 3 h, and absence of reaction to external stimuli”.

Q: And the Activity (Cercopithecidae [11])?
A: The Activity was “severe stupor and ataxia, full ptosis, immobility, crouched posture lasting for more than 3 h, and absence of reaction to external stimuli”.

Q: What about the Activity (Cercopithecidae [12]) of the same compound?
A: The Activity was “+/-”.

Q: How did the Activity (Cercopithecidae [13]) turn out when `CCCCCc1cc(O)c2c(c1)OC(C)(C)[C@@H]1CC[C@H](C)CC21` (stereo partly drawn) was run?
A: The Activity was “drowsiness, decreased motor activity, occasional partial ptosis, occasional head drop”.

Q: And the Activity (Cercopithecidae [9])?
A: The Activity was “inactive”.

Q: What about the Activity (Cercopithecidae [4]) of the same compound?
A: Its Activity is “inactive”.

Q: And the Activity (Cercopithecidae [14])?
A: Its Activity is “inactive”.

Q: With `CCCCCc1cc(O)c2c(c1)OC(C)(C)[C@@H]1CC[C@H](CNC)CC21` (stereo partly drawn) as the compound, how does the Activity (Cercopithecidae [1]) read?
A: The Activity was “inactive”.

Q: What about the Activity (Cercopithecidae [15]) of the same compound?
A: Its Activity is “present”.

Q: And the Activity (Cercopithecidae [16])?
A: The Activity was “present”.

Q: And the Activity (Cercopithecidae [17])?
A: The Activity was “present”.

Q: What about the Activity (Cercopithecidae [18]) of the same compound?
A: Its Activity is “inactive”.

Q: And the Activity (Cercopithecidae [19])?
A: The Activity was “+/-”.

Q: With `CCCCCc1cc(O)c2c(c1)OC(C)(C)[C@@H]1CC=C(C)C[C@@H]21` as the compound, how does the Activity (Cercopithecidae [20]) read?
A: Its Activity is “Active”.

Q: And the Activity (Cercopithecidae [7])?
A: The Activity was “inactive”.

Q: What about the Activity (Cercopithecidae [8]) of the same compound?
A: Its Activity is “inactive”.

Q: And the Activity (Cercopithecidae [21])?
A: The Activity was “Weak activity”.

Q: And the Activity (Cercopithecidae [22])?
A: Its Activity is “Active”.

Q: And the Activity (Cercopithecidae [23])?
A: Its Activity is “inactive”.

Q: Which Activity (Cercopithecidae [1]) does the source give for `CCCCCc1cc(O)c2c(c1)OC(C)(C)[C@@H]1CCC(CN(C)C)CC21` (stereo partly drawn) here?
A: Its Activity is “inactive”.

Q: And the Activity (Cercopithecidae [24])?
A: Its Activity is “inactive”.

Q: What about the Activity (Cercopithecidae [4]) of the same compound?
A: Its Activity is “inactive”.

Q: What about the Activity (Cercopithecidae [25]) of the same compound?
A: Its Activity is “inactive”.

Q: Which results are given for `CCCCCc1cc(O)c2c(c1)OC(C)(C)[C@@H]1CC[C@H](CN(C)C)CC21` (stereo partly drawn)?
A: Activity (Cercopithecidae [1]): inactive; Activity (Cercopithecidae [15]): present; Activity (Cercopithecidae [16]): present; Activity (Cercopithecidae [17]): present; Activity (Cercopithecidae [26]): inactive; Activity (Cercopithecidae [18]): inactive
